OX1R antag-1: antagonists of human orexin 1 receptor (OX1R). 1.8% of 330,000 active. inhibition, % at 6.6 µM. OX1R-expressing cells, FRET antagonist read-out. O43613; in the data active means inhibition mostly above about 38%, no sharp cut-off; inactive means mostly below about 40%
OX1R antag-2: blocks the human orexin 1 receptor. inhibition, % at 5 µM. CHO/OX1R cells, Fluo-8 calcium fluorescence, orexin A. 0.43% of 330,000 active;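 active means inhibition above its plate's threshold, mean inhibition of all tested compounds on the plate plus 3 SD, cut at about 37% in these data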
GPR7 antag: human neuropeptides B/W receptor 1 antagonism; P48145; GPR7-expressing cells, fluorescence antagonist assay; inhibition, % at 4.4 µM; 1.1% of 290,000 active; in the data active means inhibition above about 16%, passing the limit was not always enough;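 further: cells stimulated with the agonist NPW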
Target sequence (P48145 whole entry, looked up): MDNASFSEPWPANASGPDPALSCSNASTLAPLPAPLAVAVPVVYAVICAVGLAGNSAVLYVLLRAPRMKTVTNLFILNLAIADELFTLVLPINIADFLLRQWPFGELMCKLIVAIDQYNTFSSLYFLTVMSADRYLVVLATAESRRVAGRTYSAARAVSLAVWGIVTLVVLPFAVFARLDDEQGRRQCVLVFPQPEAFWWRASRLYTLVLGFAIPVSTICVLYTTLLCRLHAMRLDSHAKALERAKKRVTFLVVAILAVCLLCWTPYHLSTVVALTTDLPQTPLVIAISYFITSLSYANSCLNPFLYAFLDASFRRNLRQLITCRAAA
TAAR1 agonist: human TAAR1 agonism; 0.99% of 360,000 active; activation, % at 3 µM; CHO RD-HGA16 TAAR1, Fluo-8 calcium fluorescence; vehicle wells 0%, saturating PEA agonist 100%;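 active means activation above the mean activation of all test compounds in the run plus 3 SD, cut at about 38% in these data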
Target sequence (Q96RJ0 whole entry, looked up): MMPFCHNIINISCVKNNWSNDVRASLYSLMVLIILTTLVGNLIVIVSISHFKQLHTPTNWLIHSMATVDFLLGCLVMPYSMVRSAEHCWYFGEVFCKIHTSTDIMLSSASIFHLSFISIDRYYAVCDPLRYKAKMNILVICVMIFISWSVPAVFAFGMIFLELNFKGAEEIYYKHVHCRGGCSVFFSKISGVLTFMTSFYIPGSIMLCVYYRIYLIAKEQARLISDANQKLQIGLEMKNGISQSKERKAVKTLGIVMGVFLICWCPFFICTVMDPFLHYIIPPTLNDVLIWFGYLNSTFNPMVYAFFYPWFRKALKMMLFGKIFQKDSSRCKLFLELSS
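Signal – calcium-sensitive Fluo-8 signal, excitation 470-495, emission 515-575 nm · System – RD-HGA16 (CHO) cells co-expressing Gα16 and hTAAR1 · Incubation – 17-24 h seeding, 75 min 37 °C dye, 30 min RT · Compound dosing – 3 µM single concentration · Repeats – no replicates (n 1)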
TAAR1 antag: antagonists of human TAAR1. 1.5% of 360,000 active. AID 624466. Q96RJ0. CHO RD-HGA16 TAAR1, Fluo-8 calcium fluorescence, antagonist. inhibition, % at 3 µM;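 active means inhibition above a per-plate cutoff, the mean inhibition of test compounds on that plate plus 3 SD, cut at about 49% in these data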
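Test system: CHO RD-HGA16 cells bearing hTAAR1 | Reagent: β-PEA, EC80 | Compound dosing: 3 µM, single point | Schedule: Dye loading 75 min at 37 °C, then 30 min room temperature | Signal: Calcium fluorescence with Fluo-8 | Evaluation: Percent inhibition of PEA-evoked calcium signal, max/basal emission ratio | Control set: DMSO-only wells and EC80 β-PEA-stimulated wells | Repeats: Singlicate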
CHO parental Ca: signal in parental CHO cells, OX1R antagonist counter-screen | parental CHO-K1, ATP-induced calcium, Fluo-8 fluorescence | inhibition, % at 5.6 µM | 0.63% of 330,000 active | AID 463079;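 active means inhibition above that plate's mean sample inhibition plus 3 SD, cut at about 26% in these data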
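Material: Parental CHO cells | Reagent: ATP | Compound dosing: Single nominal dose of 5.6 µM per compound | Detection: Intracellular calcium via Fluo-8 no-wash fluorescent dye | Read-out: % inhibition of ATP-induced calcium mobilization | Benchmarks: Low control ATP plus DMSO, high control DMSO only | Replicates: Singlicate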
Large screens that a line does not name were inactive. Only some compounds are listed: those with a hit (about 4.6% of all), similar ones and a draw of the others.

CCOc1ccc(N2C(=O)C3=C(C(c4ccc(Cl)cc4)=NCCN3)C2c2cccnc2)cc1 (stereo unspecified)	none
COc1cc(NC(=O)c2ccc(S(=O)(=O)N(C)c3ccccc3)cc2)cc(OC)c1	TAAR1 antag 51 (no result: GPR7 antag)
CCn1c2ccccc2c2cc(NC(=O)c3cccc([N+](=O)[O-])c3C)ccc21	none
CCN1CCN(c2ccc(S(=O)(=O)N3CCCCC3)cc2NC(=O)Cc2c(F)cccc2Cl)CC1	none
CCOC(=O)c1sc(NC(=O)CSc2nc(C)cc(C)n2)c(C#N)c1C	none
Cc1cc(C)c(N2C(=O)CC(Sc3ccccc3N)C2=O)c(C)c1 (stereo unspecified)	none (no result: OX1R antag-1, OX1R antag-2, GPR7 antag, CHO parental Ca)
O=C1C(Cl)=C(N2CCN(c3ccccc3[N+](=O)[O-])CC2)C(=O)c2ccccc21	OX1R antag-1 55
CCOC(=O)C1CCCN(c2cc(NCCCO)c([N+](=O)[O-])c3nonc23)C1 (stereo unspecified)	OX1R antag-1 73
COc1ccccc1-c1cccc([C@@H]2C[C@H]3[C@H](CON3C)CN2C(=O)CCc2ccccc2)c1	none (no result: OX1R antag-1, OX1R antag-2, GPR7 antag, CHO parental Ca)
O=C(NCCN1C(=O)S/C(=C\c2ccc(Cl)c(Cl)c2)C1=O)c1cnccn1	none
CCOc1ccccc1NC(=O)C1CCCCN1S(=O)(=O)c1ccc(F)cc1 (stereo unspecified)	OX1R antag-1 53
CCOCC(O)CNc1ccccc1 (stereo unspecified)	none
COc1cc(C)nc(N2CCCC(C(=O)Nc3cccc(Cl)c3Cl)C2)n1 (stereo unspecified)	GPR7 antag 16
COc1ccccc1-c1cnc(C(O)c2cc(C)c(OC)c(C)c2)[nH]1 (stereo unspecified)	none (no result: OX1R antag-1, OX1R antag-2, GPR7 antag, CHO parental Ca)
CCCN1CCCCC(NC(=O)c2ccc(F)c(F)c2)C1=O (stereo unspecified)	none (no result: OX1R antag-1, OX1R antag-2, GPR7 antag, CHO parental Ca)
Cc1cccc(Nc2ncnc3nc[nH]c23)c1	GPR7 antag 19
CC1(C(=O)NS(=O)(=O)c2ccc(C#N)cc2)CCN1C(=O)C1(c2ccccc2)CCCC1 (stereo unspecified)	none (no result: OX1R antag-1, OX1R antag-2, GPR7 antag, CHO parental Ca)
O=C(CSc1nc2ccccc2s1)CSc1nc2ccccc2s1	OX1R antag-1 45
Cc1cc(C)nc(-n2nc(C)cc2NC(=O)CN2CCc3ccccc3C2)n1	TAAR1 agonist 42.9
Cc1ccc(F)cc1NC(=O)C1CC(=O)N(Cc2ccccc2)C1 (stereo unspecified)	none (no result: OX1R antag-1, OX1R antag-2, GPR7 antag, CHO parental Ca)
CCCS(=O)(=O)NC(=O)C1(C)CCN(C(=O)C2(c3ccc(Cl)cc3)CCCC2)C1 (stereo unspecified)	none (no result: OX1R antag-1, OX1R antag-2, GPR7 antag, CHO parental Ca)
CC(=O)Nc1ccc(S(=O)(=O)N2CCN=C2SCc2ccc([N+](=O)[O-])cc2)cc1	CHO parental Ca 33.1
CCOC(=O)c1cnc2sc3c(n2c1=O)CCCC3	CHO parental Ca 43
Cn1c(CSc2nc3ccccc3s2)nc2ccccc21	OX1R antag-1 41
C[C@H](NC(=O)[C@@H]1CCCN1C(=O)[C@@H]1CCCN1C(=O)c1cccs1)c1ccccc1	none (no result: OX1R antag-1, OX1R antag-2, GPR7 antag, CHO parental Ca)
COc1ccc(Cl)cc1NS(=O)(=O)c1c(C)[nH]c(C)c1C(=O)N1CCCCC1	OX1R antag-1 48.8
COc1ccc(OC)c(S(=O)(=O)N2CCC(C(=O)Nc3cccc(C(F)(F)F)c3)CC2)c1	TAAR1 antag 53
COCCN(CCOC)c1nc(-c2ccccc2)nc2ccccc12	TAAR1 antag 56.2 (no result: OX1R antag-1, OX1R antag-2, CHO parental Ca)
O=C(NCc1ccc(F)cc1)C1CCCN(S(=O)(=O)c2cccc3nsnc23)C1 (stereo unspecified)	none
COc1ccc(C(C)NCCC(c2ccc(OC(C)C)cc2)c2ccccc2OC)cc1 (stereo unspecified)	TAAR1 agonist 44 (no result: OX1R antag-1, OX1R antag-2, CHO parental Ca)
O=C(COC(=O)[C@H](Cc1c[nH]c2ccccc12)NC(=O)c1ccc(Cl)cc1)Nc1ccc2c(c1)OCO2	CHO parental Ca 35
COc1ccc2c(c1O)C(=O)c1ccccc1C2=O	none (no result: TAAR1 agonist, TAAR1 antag)
COc1ccc2c(c1OC)C(=O)N1C2SC(C)(C)[C@H]1C(=O)NC(C)C (stereo partly specified)	none
CC(=O)c1cccc(NC(=O)Nc2nc(C)cc(C)n2)c1	OX1R antag-1 58.7
CNC(=O)C[C@H]1C(=O)N(CCc2ccccc2)C[C@@H]1CSC	none (no result: OX1R antag-1, OX1R antag-2, GPR7 antag, CHO parental Ca)
CN(C)CCN1CCN(C2CN(Cc3ccc(F)cc3)S(=O)(=O)C2)CC1 (stereo unspecified)	none (no result: OX1R antag-1, OX1R antag-2, GPR7 antag, CHO parental Ca)
CCc1ccc(-c2cc(C)no2)cc1S(=O)(=O)N1CCOc2ccccc21	OX1R antag-1 49.1
CCC(c1nnnn1C(C)(C)C)N1CCN(C2CCCC2)CC1 (stereo unspecified)	none
Cc1cc(NC(=O)COC(=O)c2cccc(S(=O)(=O)N3CCOCC3)c2)no1	none
O=C(CCCCCN1C(=O)c2cccc3cccc(c23)C1=O)NCCCO	OX1R antag-1 52
CS(=O)(=O)c1ccc(C(=O)OCC(=O)NC23CC4CC(CC(C4)C2)C3)cc1[N+](=O)[O-]	OX1R antag-2 42, CHO parental Ca 68
CC(NS(=O)(=O)c1cccc(C(=O)N(C)Cc2ccc(N3CCOCC3)cc2)c1)c1ccccc1 (stereo unspecified)	none (no result: OX1R antag-1, OX1R antag-2, GPR7 antag, CHO parental Ca)
Cc1nnsc1SCCNC(=O)Nc1ccc(Cl)cc1	OX1R antag-2 36, CHO parental Ca 40
COC(=O)c1ccc(NC(=O)CSc2ccccc2)cc1	OX1R antag-2 54.2, CHO parental Ca 53.7
CCCCNC(=O)c1cc2nc3c(c(C(F)(F)F)n2n1)CCc1ccccc1-3	none
Cc1cccc(NC(=O)c2cc(-c3ccc(C)s3)nc3ccccc23)n1	TAAR1 antag 51
N#C/C(=N\Nc1ccc(Cl)cc1)C(N)=S	OX1R antag-1 49
S=C(NCCC(c1ccccc1)c1ccccc1)Nc1ccccc1Cl	TAAR1 antag 50.0
Cc1ccc(S(=O)(=O)N2CCN(C(=O)COC(=O)CCOc3cc(C)ccc3C)CC2)cc1	CHO parental Ca 58 (no result: GPR7 antag)
O=C(O)c1ccccc1C(=O)c1ccc(F)c(F)c1	none (no result: OX1R antag-1, OX1R antag-2, GPR7 antag, CHO parental Ca)
NC(c1csc(Nc2cc(Oc3ccccc3)ncn2)n1)C1CCCCC1 (stereo unspecified)	TAAR1 agonist 43 (no result: OX1R antag-1, OX1R antag-2, GPR7 antag, CHO parental Ca)
CCCS(=O)(=O)NC(=O)C1(C)CCCN(C(=O)c2ccc3ccccc3c2)C1 (stereo unspecified)	none (no result: OX1R antag-1, OX1R antag-2, GPR7 antag, CHO parental Ca)
CC1(C(=O)NS(=O)(=O)c2ccccc2C(F)(F)F)CCN1C(=O)CC1CCCC1 (stereo unspecified)	none (no result: OX1R antag-1, OX1R antag-2, GPR7 antag, CHO parental Ca)
COc1ccc(C(CNC(=O)c2cc(S(=O)(=O)N3CCN(c4ccccc4)CC3)ccc2Cl)N(C)C)cc1 (stereo unspecified)	none (no result: GPR7 antag)
COC(=O)[C@]12C[C@H](CC(=O)NCc3cccc4ccccc34)C(=O)N(CCC3=CCCCC3)C1=C[C@H](C(C)(C)C)O[C@@H]2C	none (no result: OX1R antag-1, OX1R antag-2, GPR7 antag, CHO parental Ca)
COCCCN1C(=O)C(CC(=O)NCCN2CCOCC2)CC(C(=O)N2CCOCC2)=C1C (stereo unspecified)	none (no result: OX1R antag-1, OX1R antag-2, GPR7 antag, CHO parental Ca)
NC(N)=N/N=C/c1ccc(Cl)c(Cl)c1	TAAR1 agonist 39.4
Cc1ccc2c(c1)N(C(=O)CCC(=O)N1CCN(c3cccc(C)c3C)CC1)CCO2	OX1R antag-1 39.7

Source: PubChem (The Scripps Research Institute Molecular Screening Center)
